Shown are actives, neighbours in structure and some others; about 1.6% of the full set was active somewhere.
procasp7 counter: counter-screen: procaspase-7 (human) activation; P55210; recombinant procaspase-7, Ac-DEVD-pNA absorbance 405 nm; D23A/D198A/D206A triple mutant, cannot self-cleave; scale: DMSO 0, 5 µM enzyme 100; activation, % at 8.5 µM; 0.093% of 330,000 active;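 active = percent activation above the screen-wide mean plus 3 SD, cut at about 25% in these data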
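Assay system: Uncleavable procaspase-7 mutant enzyme; Input: 2 µM procaspase-7 mutant as dispensed; Also added: DEVD-pNA substrate; Medium: Zinc-free HEPES pH 7.4 with 300 mM NaCl, 0.01% Triton X-100; Timing: 1 h compound preincubation, 2 h substrate cleavage, 25 °C; Measured by: Epi-absorbance of released pNA at 405 nm, two timepoints.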
sPLA2-III inh: Inhibits HGIII-sPLA2 liposome hydrolysis, primary screen. Q9NZ20. QFRET BODIPY PC-A2 liposome hydrolysis, fluorescence. inhibition, % at 12.2 µM. 0.56% of 370,000 active;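 active = inhibition above mean plus 3 SD of compounds lying within the high and low control bounds, cut at about 19% in these data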
PLCb3 inh: inhibitors of human phospholipase C beta3. Q01970. Purified PLC-beta3, fluorogenic substrate, fluorescence. inhibition, % at 12.2 µM. 0.18% of 370,000 active; in the data active = inhibition above about 11%
proCasp3 act: activators of human procaspase-3. 0.11% of 330,000 active. recombinant procaspase-3 D3A, Ac-DEVD-pNA absorbance 405 nm. activation, % at 8.5 µM. P42574;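 active = activation above the mean of all tested compounds plus 3 SD, cut at about 21% in these data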
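assay system = Procaspase-3 D3A mutant | signal = absorbance at 405 nm, 0 and 120 min | times = 1 h preincubation plus 2 h reaction at 25 °C | repeats = single replicate | read-out = % activation between DMSO and enzyme-spiked controls | medium = Zinc-free HEPES saline buffer with Triton X-100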
PLCg1 inh: blocks human PLC-gamma1 enzyme activity; P19174; purified PLC-gamma1, fluorogenic substrate, fluorescence; inhibition, % at 12.2 µM; 0.84% of 370,000 active
Target sequence (P19174 whole entry, looked up): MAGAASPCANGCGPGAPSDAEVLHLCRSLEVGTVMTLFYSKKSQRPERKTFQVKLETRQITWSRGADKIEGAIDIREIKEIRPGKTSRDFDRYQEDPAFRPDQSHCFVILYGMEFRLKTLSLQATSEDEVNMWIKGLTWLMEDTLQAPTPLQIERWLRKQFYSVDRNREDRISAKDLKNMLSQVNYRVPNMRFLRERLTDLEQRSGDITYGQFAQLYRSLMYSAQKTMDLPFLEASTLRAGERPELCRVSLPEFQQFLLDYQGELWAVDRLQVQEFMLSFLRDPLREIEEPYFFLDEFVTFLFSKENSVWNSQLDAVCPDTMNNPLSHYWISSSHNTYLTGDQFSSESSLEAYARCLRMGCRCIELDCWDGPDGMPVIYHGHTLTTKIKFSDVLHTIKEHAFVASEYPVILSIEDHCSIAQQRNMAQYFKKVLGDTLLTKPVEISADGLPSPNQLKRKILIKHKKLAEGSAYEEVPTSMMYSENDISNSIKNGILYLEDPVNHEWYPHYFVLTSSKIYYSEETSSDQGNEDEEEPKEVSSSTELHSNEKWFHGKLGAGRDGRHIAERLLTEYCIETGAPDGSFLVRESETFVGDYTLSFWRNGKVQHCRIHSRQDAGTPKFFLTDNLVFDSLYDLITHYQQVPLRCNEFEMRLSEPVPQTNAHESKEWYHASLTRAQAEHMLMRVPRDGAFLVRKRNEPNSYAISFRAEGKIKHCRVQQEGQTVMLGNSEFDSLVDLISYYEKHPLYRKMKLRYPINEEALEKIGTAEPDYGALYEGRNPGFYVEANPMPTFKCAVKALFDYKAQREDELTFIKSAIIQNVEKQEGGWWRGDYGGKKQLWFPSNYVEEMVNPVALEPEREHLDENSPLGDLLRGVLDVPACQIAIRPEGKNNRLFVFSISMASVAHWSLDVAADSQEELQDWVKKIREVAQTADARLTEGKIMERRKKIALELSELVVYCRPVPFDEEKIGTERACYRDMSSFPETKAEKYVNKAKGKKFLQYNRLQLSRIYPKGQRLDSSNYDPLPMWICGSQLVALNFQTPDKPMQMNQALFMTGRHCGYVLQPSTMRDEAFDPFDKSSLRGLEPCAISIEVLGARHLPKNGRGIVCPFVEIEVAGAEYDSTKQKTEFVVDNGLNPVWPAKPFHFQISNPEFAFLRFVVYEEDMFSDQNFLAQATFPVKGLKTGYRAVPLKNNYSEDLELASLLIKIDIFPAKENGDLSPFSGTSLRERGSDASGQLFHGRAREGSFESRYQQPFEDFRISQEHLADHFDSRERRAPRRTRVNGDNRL
PLCg1 ctr: PLC-gamma1 inhibition, counter-screen for PLC-beta3 hits; shares compounds with PLCg1 inh; purified PLC-gamma1, fluorogenic substrate, fluorescence; inhibition, % at 12.3 µM; 3.1% of 3,300 active; AID 743258
PLCbeta3 conf: human PLC-beta3 inhibition, confirmation | shares compounds with PLCg1 inh | purified PLC-beta3, fluorogenic substrate fluorescence | inhibition, % at 12.3 µM | 1% of 3,300 active | AID 743261; in the data active = inhibition above about 11%
Numbers stand for hits; - = inactive; . = not tested or not shown. Cut-off read from the data, not from the text of the source, unless noted: active = inhibition above about 9.5%; inactive = the rest.

SMILES	procasp7 counter	sPLA2-III inh	PLCb3 inh	proCasp3 act	PLCg1 inh	PLCg1 ctr	PLCbeta3 conf
CC(=O)c1ccc(N2CCN(C(=O)c3ccco3)CC2)c(F)c1	-	-	-	-	-	.	.
CN(CCOc1ccccc1)C(=O)c1ccc2c(c1)OCO2	-	-	-	-	-	.	.
COc1cc([N+](=O)[O-])ccc1NC(=O)C[n+]1ccccc1C	-	-	-	-	-	.	.
C[C@]12CCC(O)CC1=CCC1C2CC[C@]2(C)/C(=N\NC(N)=S)CCC12 (stereo partly specified)	-	-	-	-	12	-	-
O=C(c1ccc([N+](=O)[O-])cc1)N1CCN=C1SCc1ccccc1	-	-	-	-	-	.	.
O=C(N[C@H](C(=O)N1CCC[C@H]1C(=O)NCc1ccccc1)C1CCCCC1)c1ccc(Cl)cc1Cl	.	-	-	.	-	.	.
O=C1NC(=O)/C(=C/c2cccc(O)c2)N1	-	-	-	-	-	.	.
COC(=O)C1=C(C)N(Cc2cccc(C(F)(F)F)c2)C(=NCc2ccc(C(F)(F)F)cc2)NC1c1cccc(F)c1 (stereo unspecified)	.	-	14	.	-	-	-
COc1ccc(C)cc1NC(=O)CSc1nnc(-c2n[nH]c3c2CCC3)n1N	.	-	-	.	-	.	.
O=C(Nc1ccc(Cl)c([N+](=O)[O-])c1)c1ccncc1	-	-	-	-	10.8	-	-
O=C(c1ccc(Cl)cc1)N1CCN(c2ccc(F)cc2)CC1	-	-	-	-	11	-	-
Cc1ccc(NC(=O)C2CCN(C(=O)c3ccc(F)cc3)CC2)nc1	-	-	-	-	-	.	.
CN1C(C(=O)Nc2cccc(O)c2)=CC(c2cccs2)=NS1(=O)=O	-	-	-	-	10.4	-	-
Cc1ccc(OC(=O)C2CCN(C(=O)c3ccccc3C)CC2)c(Br)c1	-	-	-	-	10.8	-	-
COc1ccccc1CNC(=O)CN(Cc1ccc(Cl)cc1)S(C)(=O)=O	-	-	11	-	-	-	-
COC(=O)c1cn(C)c2ccc(S(=O)(=O)N(C)C3CCCCC3)cc2c1=O	.	-	-	.	11	-	-
O=C(Nc1ccc(Cl)c([N+](=O)[O-])c1)c1cnccn1	-	-	-	-	-	.	.
CSc1ccc(CN(C)C(=O)C2CCN(C(=O)Nc3ccccc3)CC2)cc1	-	-	-	-	-	.	.
COc1ccc(C(=O)CC(Nc2ccc([N+](=O)[O-])cc2)c2ccc(Cl)cc2)cc1 (stereo unspecified)	-	-	-	-	-	.	.
COc1cc(OC)c(N(C)S(=O)(=O)c2cccc(C(=O)OCC(=O)c3c[nH]c4ccccc34)c2)cc1Cl	-	-	-	-	-	.	.
COc1ccc(C(=O)OCCCOC(=O)c2ccc(OC)cc2OC)c(OC)c1	-	-	-	-	-	.	.
C=CCC[C@@H](Cc1ccc(F)cc1)C(=O)OC[C@H](Cc1c[nH]c2ccccc12)NC(=O)[C@@H](CC=C)CC(=O)N[C@@H](CO)Cc1ccccc1	-	-	-	-	10	-	-
Cn1c(=O)c2c(-c3ccccc3)n(-c3ccccc3Br)cc2n(C)c1=O	.	-	-	.	-	.	.
COc1ccc(S[C@]2(C(=O)N3CCN(C(C)=O)CC3)CC(=O)N(C(=O)CCc3ccccc3)[C@@H]2c2ccc(OC)cc2)cc1	.	-	-	.	10.8	-	-
O=C(NC(=S)Nc1c(F)cc(F)cc1Br)c1ccc2c(c1)OCCO2	-	-	-	-	13	-	-
SMILES	procasp7 counter	sPLA2-III inh	PLCb3 inh	proCasp3 act	PLCg1 inh	PLCg1 ctr	PLCbeta3 conf
O=C(CNS(=O)(=O)c1ccccc1)OCC(=O)c1ccc(Br)cc1	-	-	-	-	-	.	.
Cc1ccc(-n2ncc(C(=O)Nc3ccc(Cl)cc3)c2C2CCNCC2)cc1C	-	-	-	-	9.6	-	-
O=C(CCC1CCCN(C(=O)C2CCCC2)C1)NCc1ccc(F)c(F)c1 (stereo unspecified)	-	-	-	-	-	.	.
Cc1nc(-c2ccncc2)nc(NCCNc2ncccc2C(F)(F)F)c1Cl	-	-	-	-	12.1	-	-
Cc1ccc[n+](-c2[nH]c(=O)sc2/C=N/NC(=O)c2ccccc2[O-])c1	-	-	-	-	14.3	-	-
N#CCc1ccnc2ccccc12	.	-	-	.	-	.	.
O=C(c1ccccc1)c1ccc(-c2ccc(O)cc2)cc1	.	-	-	.	-	.	.
CNC(=O)C(=O)Nc1c(C)cc(C)cc1C	-	-	12.3	-	-	-	-
CCOC(=O)C1(C(C)(C)CC)CC(CSc2nc3ccccc3[nH]2)OC1=O (stereo unspecified)	-	-	-	-	12	-	-
Cc1csc(NC(=O)c2oc3ccccc3c2C)n1	-	-	-	-	-	.	.
CC1(C)CC2(CC(C)(C(=O)CSc3nc4ccccc4s3)OC2=O)C(=O)O1 (stereo unspecified)	-	-	11	-	16	-	-
CC1(C)NC(=O)N(CC(=O)OCC(=O)N2CCN(S(=O)(=O)c3ccccc3)CC2)C1=O	.	-	-	.	-	.	.
CCn1c(=O)cc(OCC(=O)NCc2ccco2)c2ccccc21	-	-	-	-	12	-	-
CC1CCN(CC(CS(=O)(=O)c2ccc([N+](=O)[O-])cc2)N2CCC(C)CC2)CC1 (stereo unspecified)	-	-	11	-	-	-	-
COc1cc(C2c3[nH]c4ccccc4c3CC3COC(=O)N32)cc(OC)c1O (stereo unspecified)	.	-	-	.	-	.	.
COc1cccc(C(=O)Nc2ccc(-n3nncc3C(C)(C)C)cc2)c1	-	-	12	-	-	-	-
O=c1cc(O)c2ccc(O)cc2o1	-	-	-	-	-	.	.
CCCCOCCCNC(=O)c1ccc(OCC)cc1	-	-	-	-	10	-	-
CCC(C)NS(=O)(=O)c1ccc(NC(=O)CNCc2cccs2)cc1 (stereo unspecified)	.	-	-	.	-	.	.
Cc1ccccc1C(=O)N1CCC(C(=O)NC2CCCCCC2)CC1	-	-	-	-	-	.	.
COc1ccc(/C=C2\SC(=O)N(CC(=O)NNC(=O)c3ccccc3O)C2=O)cc1	-	-	-	-	-	.	.
O=C(N/N=C/c1ccsc1)c1ccc2ccccc2n1	-	-	-	-	-	.	.
